AP complement: alternative pathway complement inhibition, orthogonal assay. Human serum alternative complement pathway, LPS-coated ELISA, C3 deposition; tested in compound mixtures. inhibition, % at 5 µM. 62,000 tested, 0.08% active. AID 1235;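 active = inhibition above 30% in each of the two pooled mixtures holding the compound, so the lower value exceeds 30%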
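Test system: human serum complement alternative pathway, C3 deposition onto LPS / Medium: Mg2+-EGTA GVB++ buffer containing human serum at 1:15 dilution / Probe or stimulus: Plate-bound LPS / Times: 1 h at 37 °C / Signal: ELISA with HRP anti-human C3 antibody, TMB substrate, absorbance 450 nm / Measure: percent inhibition / Repeats: two pool placements per compound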
SF1 activator: activates the human nuclear receptor SF-1. 65,000 tested, 1.9% active. Q13285. activation, % at 10 µM. CHO-K1 Gal4-SF-1 LBD luciferase reporter; % increase over DMSO SF-1-specific signal;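 active = activation above the mean activation of all tested compounds plus 3 SD, cut at about 50% in these data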
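Test system: CHO-K1 cells with Gal4–hSF-1 LBD chimera plus Gal4-driven luciferase; Input: 4,000 cells/well; Compound: 10 µM only; Times: 20 h compound treatment, 37 °C; Measured by: steady-glow luciferase luminescence, read after 15 min reagent incubation; Measure: percent activation versus DMSO; Control set: DMSO and mock-transfected background; Replicates: one test per compound.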
MT1-MMP txn act: activates MT1-MMP transcription; HT1080 MT1-MMP promoter luciferase reporter, luminescence, overnight; stronger effect = higher value; activation factor at 10 µM; 86,000 tested, 0.16% active; AID 750;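 active = activation factor of at least 2 for MT1-MMP transcription at 10 µM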
TNAP act DEA: human TNAP activation, intermediate phosphate acceptor; P05186; purified TNAP, CDP-star luminescence, 100 mM DEA, 30 min; stronger effect = higher value; scale: 0 levamisole-inhibited, 1 vehicle-only enzyme; activation factor at 20 µM; 64,000 tested, under 10 active; AID 813;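 active = activation factor of at least 2 at 20 µM, relative to controls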
RORA act: RORA (human) activation; CHO-K1 Gal4-RORA LBD luciferase reporter, luminescence; percent increase over mock-subtracted basal signal; activation, % at 10 µM; P35398; 65,000 tested, 1.5% active;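 active = activation above the mean of all tested compounds plus 3 SD, cut at about 49% in these data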
E coli RNAP: inhibitors of Escherichia coli RNA polymerase | inhibition, %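 (tested at 10 µM)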 | P0A8V2 | AID 559 | E. coli RNA polymerase, fluorescence transcription assay | 62,000 tested, 0.2% active; in the data active = inhibition above about 20%
Target sequence (P0A8V2 whole entry, looked up): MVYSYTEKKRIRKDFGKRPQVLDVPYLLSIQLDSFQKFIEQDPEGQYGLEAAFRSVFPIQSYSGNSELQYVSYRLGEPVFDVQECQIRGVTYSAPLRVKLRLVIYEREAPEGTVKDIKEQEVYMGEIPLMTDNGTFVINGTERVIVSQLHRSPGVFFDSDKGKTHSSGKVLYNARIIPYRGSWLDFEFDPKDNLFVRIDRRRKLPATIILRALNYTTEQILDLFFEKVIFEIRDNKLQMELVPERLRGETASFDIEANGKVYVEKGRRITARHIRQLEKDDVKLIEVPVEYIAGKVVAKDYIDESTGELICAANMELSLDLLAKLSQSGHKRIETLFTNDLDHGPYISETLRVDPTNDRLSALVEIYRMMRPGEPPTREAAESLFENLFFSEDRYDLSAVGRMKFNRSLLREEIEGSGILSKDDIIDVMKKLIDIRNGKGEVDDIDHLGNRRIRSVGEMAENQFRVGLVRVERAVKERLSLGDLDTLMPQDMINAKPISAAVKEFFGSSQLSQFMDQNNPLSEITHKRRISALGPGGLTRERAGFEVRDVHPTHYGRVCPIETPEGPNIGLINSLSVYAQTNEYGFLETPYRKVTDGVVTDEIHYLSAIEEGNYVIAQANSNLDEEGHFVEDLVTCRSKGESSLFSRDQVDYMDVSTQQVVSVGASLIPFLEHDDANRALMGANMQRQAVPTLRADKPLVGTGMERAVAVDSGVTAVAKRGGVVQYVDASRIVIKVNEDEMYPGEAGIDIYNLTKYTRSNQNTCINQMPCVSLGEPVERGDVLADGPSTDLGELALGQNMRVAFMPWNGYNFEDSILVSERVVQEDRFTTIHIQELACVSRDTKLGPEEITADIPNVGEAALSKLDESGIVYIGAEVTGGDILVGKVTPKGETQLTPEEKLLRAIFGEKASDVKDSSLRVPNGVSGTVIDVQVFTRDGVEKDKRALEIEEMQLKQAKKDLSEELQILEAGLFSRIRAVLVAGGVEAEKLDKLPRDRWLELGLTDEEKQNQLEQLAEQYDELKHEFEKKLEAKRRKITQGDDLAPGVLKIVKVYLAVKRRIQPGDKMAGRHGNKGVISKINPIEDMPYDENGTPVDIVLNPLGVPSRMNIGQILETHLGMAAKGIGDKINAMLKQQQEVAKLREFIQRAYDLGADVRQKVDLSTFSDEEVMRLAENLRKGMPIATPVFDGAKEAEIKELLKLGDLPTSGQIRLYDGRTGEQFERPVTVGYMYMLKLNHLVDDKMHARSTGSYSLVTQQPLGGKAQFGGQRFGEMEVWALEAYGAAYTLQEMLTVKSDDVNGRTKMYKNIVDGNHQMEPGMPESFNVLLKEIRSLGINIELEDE
Numbers stand for hits; n = inactive; x = not tested or not shown. Compounds with a hit are over-represented: about 2.2% of the library has one in this group of screens.

SMILES	AP complement	SF1 activator	MT1-MMP txn act	TNAP act DEA	RORA act	E coli RNAP
CCOc1ccc(N2Cc3ccccc3C2)cc1	n	62	n	n	51	n
CCOCCn1c(CN2CCN(CC)CC2)nc2c1c(=O)n(C)c(=O)n2C	n	n	n	n	n	22
CC(C)=C1C(=O)C(c2ccccc2)=C2CN3C(=O)N(CCc4ccccc4)C(=O)[C@]3(C)[C@H]21	x	x	n	x	x	x
CCOc1ccc(NC(=O)c2cc3n(n2)C(C(F)(F)F)CC(c2ccco2)N3)cc1 (stereo not drawn)	n	n	n	n	60	n
c1ccn2c(SCc3ccc4c(c3)OCO4)nnc2c1	n	n	n	n	n	n
O=C(CC12CC3CC(CC(C3)C1)C2)Nc1cccc2ncccc12	x	x	n	x	x	x
CC(=O)n1cc(C(C[N+](=O)[O-])SCCN)c2ccccc21 (stereo not drawn)	x	x	n	x	x	x
COc1ccc(-n2ncc3c(Nc4cccc(C)c4)ncnc32)cc1	x	80.0	n	n	n	n
c1coc(C2Nc3cccc4cccc(c34)N2)c1	n	n	n	n	n	21
N#Cc1cn(-c2ccccc2)nc1-c1ccco1	x	x	n	x	x	x
COc1ccc(NC(=O)N2CCCc3ccccc32)cc1	n	n	n	n	n	n
O=C(Nc1sc2c(c1C(=O)O)CCC2)c1cccs1	n	n	n	n	n	n
CC(=O)C(C)Oc1ccc2c3c(c(=O)oc2c1C)CCCC3 (stereo not drawn)	n	n	n	n	60	n
COc1ccc(NC2=Nc3ccccc3CC2)cc1	n	58	n	n	63	n
Cc1cc2ncc(-c3ccc(Cl)cc3)c(N)n2n1	n	55	n	n	n	n
O=C(Nc1ccc(N2CCOCC2)c(Cl)c1)C1CCCCC1	n	n	n	n	49	n
CCC(=O)Nc1cnc(NC(=O)c2cccc(F)c2)cc1C	n	n	n	n	n	n
c1csc(CSc2nnc3sc4ccccc4n23)c1	x	n	n	x	51	x
CCc1nnc2c3cnn(-c4ccc(C)c(C)c4)c3ncn12	n	57.6	x	n	56.9	n
CC1CC(C)CN(c2ncnc3c2cnn3-c2ccc(Cl)cc2)C1 (stereo not drawn)	n	71	n	n	54	n
O=C(CSc1nnnn1-c1cccc2c1CCCC2)NC1CCCC1	x	x	n	x	x	x
c1ccc(Cn2c(-c3ccco3)nc3nc4ccccc4nc32)cc1	n	82	n	n	75	n
c1csc(CSc2nc3ccccc3s2)c1	n	52	n	n	n	n
O=C(Nc1ccc(S(=O)(=O)NC2CCCC2)cc1)c1cnccn1	n	n	n	n	n	n
Cc1ccc(-c2nc3cnccn3c2Nc2ccc3c(c2)OCO3)o1	n	n	x	n	n	n
SMILES	AP complement	SF1 activator	MT1-MMP txn act	TNAP act DEA	RORA act	E coli RNAP
c1ccc(-c2cc(N3CCCCC3)ncn2)cc1	n	56	n	n	n	n
Cc1ccc(-n2ncc3c(=O)n(CC#N)cnc32)cc1C	n	n	n	n	n	n
CN(C)C(=O)CSc1nnc2sc3ccccc3n12	n	n	n	n	n	n
CS(=O)(=O)N(CC(=O)NCc1ccc2c(c1)OCO2)Cc1ccccc1	n	n	n	n	n	n
COc1ccc(C)cc1S(=O)(=O)N1c2ccccc2CC1C (stereo not drawn)	x	x	n	x	x	x
CC(C)(C)n1ncc2c(=O)n(CC(=O)Nc3ccc(Cl)cc3)cnc21	n	n	n	n	n	n
COC(=O)COc1ccc(Oc2nc(SC)nc(N(C)C)n2)nn1	x	n	n	n	n	n
Oc1ccc(Cl)cc1-c1cc(-c2ccccc2)n[nH]1	n	n	n	n	n	n
CCCNC(=O)C1CNc2ccccc2O1 (stereo not drawn)	x	x	n	x	x	x
CCCn1nnc(NC(=O)c2cccc(OCC)c2)n1	n	66	n	n	52	n
Cc1cccc(-n2ncc3c(N4CCC(C)CC4)ncnc32)c1	n	70	x	n	n	n
Cc1ccc(N2CCN(C(=O)c3ccccc3)CC2)c(C)c1	n	n	n	n	n	n
COCCn1c(C(=O)N2CCCC2)cc2c1C[C@H]1CN(C(=O)c3ccccc3)[C@@](Cc3ccc(OC)cc3)(C(=O)OC)[C@@H]21	x	x	n	x	x	x
CC(=O)Nc1cnc(NC(=O)c2cccc(F)c2)cc1C	n	76	n	n	n	n
CCOc1ccccc1N1Cc2ccccc2C1	x	x	n	x	x	x
O=C(COc1ccccc1)n1nc(-c2ccc(Cl)cc2)nc1NCc1ccco1	n	n	n	n	60	n
COc1ccccc1-n1cnc2cc(NCc3cccs3)ccc21	x	x	n	x	x	x
CN1CCN(C2OC(=O)c3ccccc32)CC1 (stereo not drawn)	x	x	n	x	x	x
CC(C(=O)Nc1ccc2c(c1)OCO2)N(c1ccc(Cl)cc1)S(C)(=O)=O (stereo not drawn)	n	n	n	n	n	n
COc1ccc(-c2cc(-c3ccccc3O)[nH]n2)cc1	x	x	2.5	x	x	x
O=C(Nc1cccc(Cl)c1)N1CCN(Cc2ccccc2)CC1	n	85	n	n	73	n
COc1ccc(CCNC(=O)c2[nH]c(C)c(C(C)=O)c2C)cc1	x	x	n	x	x	x
O=c1sc(N2CCN(c3ccccc3F)CC2)nc2ccsc12	n	71.7	n	n	59.8	n
COC(=O)C1(Cc2ccccc2)C=C2C(=C(c3ccccc3)C(=O)C2C)CN1 (stereo not drawn)	x	x	n	x	x	x
Cc1cc(C(=O)CNCc2ccco2)c(C)n1-c1ccc(F)cc1	n	53	n	n	70	n
CC12C(=O)N(Cc3ccco3)C(=O)C1C1c3ccccc3C2c2ccccc21 (stereo not drawn)	x	x	n	x	x	x
CCN1CCN(c2ncnc3c2cnn3-c2ccccc2)CC1	n	56	n	n	n	n
CCCc1cc2c(=O)c(-c3ccccn3)c(C)oc2cc1O	n	n	n	n	n	n
CCCCc1nc2ccccc2n2cc3c(=O)n(C)c(=O)n(C)c3c12	n	n	n	n	n	n
CC1(C)CC(=O)C(CC2=C(O)CC(C)(C)CC2=O)=C(O)C1	n	n	n	n	n	n

Source: PubChem
